Experiments:
Cytochrome P450 2C19 = Cytochrome P450 2C19 (Homo sapiens, UniProt P33261); assay: Inhibition of human recombinant CYP2C19 by mass spectrophotometry; type: ADME
Method in brief: (§1)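 Compound 0.1–25 µM (0.3% DMSO) incubated with microsomes, NADPH and isoform-specific probe substrate. CYP2C19, 2C9, 2D6, 3A4 metabolites measured by mass spectrometry; CYP1A2 by fluorescent metabolite. IC50 from reduced metabolite formation versus vehicle.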

Cytochrome P450 2C9 = Cytochrome P450 2C9 (Homo sapiens, UniProt P11712); assay: Inhibition of human recombinant CYP2C9 by mass spectrophotometry; type: ADME; method in brief: as §1
Cytochrome P450 2C9, sequence (P11712 whole entry): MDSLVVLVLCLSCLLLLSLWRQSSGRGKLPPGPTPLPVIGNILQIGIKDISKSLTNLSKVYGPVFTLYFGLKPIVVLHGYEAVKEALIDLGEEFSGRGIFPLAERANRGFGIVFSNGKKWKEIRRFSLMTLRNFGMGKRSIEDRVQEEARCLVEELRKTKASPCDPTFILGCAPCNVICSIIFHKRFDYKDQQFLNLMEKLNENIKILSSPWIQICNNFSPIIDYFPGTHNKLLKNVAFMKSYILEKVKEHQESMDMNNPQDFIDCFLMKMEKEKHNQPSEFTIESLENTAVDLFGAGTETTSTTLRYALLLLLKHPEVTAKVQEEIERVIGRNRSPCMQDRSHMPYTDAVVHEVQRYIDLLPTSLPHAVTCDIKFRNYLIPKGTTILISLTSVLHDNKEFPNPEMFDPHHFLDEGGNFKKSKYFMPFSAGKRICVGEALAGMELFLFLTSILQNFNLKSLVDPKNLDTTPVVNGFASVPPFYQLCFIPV

[1] = Mutagenicity in micronucleus at 500 uM by in vitro assay; type: ADME
Homo sapiens = species on record: Homo sapiens; assay: Selectivity ratio of Ki for human NOX2 to Ki for human NOX4
Method in brief: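 Ratio of Ki values from the Amplex Red membrane ROS assay (PMN membranes for Nox2, Nox4-overexpressing membranes), NADPH-triggered, 1 nM–100 µM, 20 min at 37 °C; Ki via Cheng-Prusoff.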

Mus musculus = assay: Antifibrotic activity in C57BL/6 mouse pulmonary fibrosis curative model assessed as reduction in bleomycin-induced collagen deposition at 10 mg/kg, po qd administered 10 days post challenge […] measured on day 25 by SIRCOL assay; type: functional
Method in brief: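 Male C57BL/6 mice (9–10 weeks) under ketamine/xylazine given 0.0125 U bleomycin intratracheally in 40 µL saline. Daily oral dosing at 10 mL/kg in 3% DMSO then aqueous 0.5% CMC/0.25% Tween 20. Whole-lung collagen by Sircol dye binding (0.5 M acetic acid extraction overnight, 540 nm, rat-tail collagen standard), µg per lung.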

Cytochrome P450 2C19, sequence (P33261 whole entry, canonical isoform): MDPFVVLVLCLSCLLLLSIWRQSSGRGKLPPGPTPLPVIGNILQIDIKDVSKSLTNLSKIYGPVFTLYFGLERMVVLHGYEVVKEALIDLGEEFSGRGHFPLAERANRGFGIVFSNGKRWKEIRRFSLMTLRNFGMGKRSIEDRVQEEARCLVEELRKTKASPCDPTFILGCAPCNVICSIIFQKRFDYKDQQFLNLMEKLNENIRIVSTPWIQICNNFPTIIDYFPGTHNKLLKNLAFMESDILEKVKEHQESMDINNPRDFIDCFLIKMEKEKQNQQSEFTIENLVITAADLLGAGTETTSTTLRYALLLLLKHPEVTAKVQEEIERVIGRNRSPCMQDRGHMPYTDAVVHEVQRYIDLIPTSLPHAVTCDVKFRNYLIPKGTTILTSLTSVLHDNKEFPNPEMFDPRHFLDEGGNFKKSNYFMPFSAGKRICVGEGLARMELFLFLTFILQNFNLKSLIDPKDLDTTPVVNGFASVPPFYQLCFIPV

IC50 (Cytochrome P450 2C19): > 25 µM | IC50 (Cytochrome P450 2C9): > 25 µM | Ratio Ki (Homo sapiens): 18.6
Compound: Cl.O=c1c2c3n(c(=O)cc2[nH]n1-c1ccccc1Cl)CCCN(Cc1ccccc1)C3
Activity [1]: Non-toxic | inhibition in vivo at 10 mg/kg (Mus musculus): 64%
